Experimental data published in ChEMBL document CHEMBL1148476, “3-(4-Aroyl-1-methyl-1H-2-pyrrolyl)-N-hydroxy-2-propenamides as a new class of synthetic histone deacetylase inhibitors. 2. Effect of pyrrole-C2 and/or -C4 substitutions on biological activity” (J Med Chem, 2004).
pIC50: −log10 of the molar value. Active and inactive are the calls of the source. The calls are words filed in the database; no cut-off is given here. Non-standard residues stand in square brackets, D forms with d. Residues, ends and D or L forms follow the SMILES beside them. ξ: configuration not given here. Aoe(9ξ) = N[C@@H](CCCCCC(=O)C1CO1)C(=O)O; dPip = O=C(O)[C@H]1CCCCN1

Legend:
Histone deacetylase HD2 [1] = molecular target: T1, Histone deacetylase HD2 (Zea mays, UniProt Q94F81); assay: (§1) Inhibitory concentration against histone deacetylase HD2 enzyme.
T1 sequence (Q94F81 whole entry): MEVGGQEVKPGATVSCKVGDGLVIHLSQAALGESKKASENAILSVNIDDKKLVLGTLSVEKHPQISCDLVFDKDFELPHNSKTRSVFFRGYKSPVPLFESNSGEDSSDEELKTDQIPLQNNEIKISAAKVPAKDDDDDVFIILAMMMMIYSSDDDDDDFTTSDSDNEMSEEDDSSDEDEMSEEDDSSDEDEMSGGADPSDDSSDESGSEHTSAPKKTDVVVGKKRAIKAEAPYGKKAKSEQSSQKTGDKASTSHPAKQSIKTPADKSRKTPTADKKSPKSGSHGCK
Procedure, shortened: (§2)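 Maize HD2, purified by anion exchange, heparin/histone affinity and size exclusion chromatography, incubated 30 min at 30 °C with [3H]acetate-prelabeled chicken reticulocyte core histones (1 mg/mL). Stopped with HCl/acetate and extracted into ethyl acetate. Released [3H]acetic acid in the upper phase was counted by liquid scintillation. Compounds started at 40 µM and active ones were diluted further. Blank solvents served as negative controls. IC50 values are from triple determinations.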

Histone deacetylase HD2 [2] = molecular target: T1, Histone deacetylase HD2; assay: Concentration required for inhibition of histone deacetylase HD2 in vitro.
[3] = molecular target: T2, Histone deacetylase HD2 (Zea mays) (UniProt Q94F81); assay: Ability to inhibit maize histone deacetylase enzyme in vitro using [3H]acetate-prelabeled chicken reticulocyte histones at 28 uM; procedure, shortened: as §2
T2 sequence (whole entry): T1 sequence (Q94F81 whole entry)

[4] = molecular target: T2, Histone deacetylase HD2 (Zea mays); assay: Ability to inhibit maize histone deacetylase enzyme in vitro using [3H]acetate-prelabeled chicken reticulocyte histones at 23.3 uM; procedure, shortened: as §2
[5] = molecular target: T2, Histone deacetylase HD2 (Zea mays); assay: Ability to inhibit maize histone deacetylase enzyme in vitro using [3H]acetate-prelabeled chicken reticulocyte histones at 27 uM; procedure, shortened: as §2
[6] = molecular target: T2, Histone deacetylase HD2 (Zea mays); assay: Ability to inhibit maize histone deacetylase enzyme in vitro using [3H]acetate-prelabeled chicken reticulocyte histones at 24 uM
Procedure, shortened: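 Maize HD2 purified by anion exchange, heparin/histone affinity and size exclusion chromatography. Enzyme incubated 30 min at 30 °C with [3H]acetate-prelabeled chicken reticulocyte core histones (1 mg/mL stock). Reaction stopped with HCl/acetate plus ethyl acetate, then centrifuged. Released [3H]acetic acid in the upper phase counted by liquid scintillation. Blank solvent served as negative control. Triple determinations.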

[7] = molecular target: T2, Histone deacetylase HD2 (Zea mays); assay: Ability to inhibit maize histone deacetylase enzyme in vitro using [3H]acetate-prelabeled chicken reticulocyte histones at 25.7 uM; procedure, shortened: as §2
[8] = molecular target: T2, Histone deacetylase HD2 (Zea mays); assay: as §1; procedure, shortened: as §2
[9] = molecular target: T2, Histone deacetylase HD2 (Zea mays); assay: Ability to inhibit maize histone deacetylase enzyme in vitro using [3H]acetate-prelabeled chicken reticulocyte histones at 30 uM; No inhibition; procedure, shortened: as §2
[10] = molecular target: T2, Histone deacetylase HD2 (Zea mays); assay: Ability to inhibit maize histone deacetylase enzyme in vitro using [3H]acetate-prelabeled chicken reticulocyte histones at 29.8 uM; procedure, shortened: as §2
[11] = molecular target: T2, Histone deacetylase HD2 (Zea mays); assay: Ability to inhibit maize histone deacetylase enzyme in vitro using [3H]acetate-prelabeled chicken reticulocyte histones at 21.3 uM; procedure, shortened: as §2
[12] = molecular target: T2, Histone deacetylase HD2 (Zea mays); conditions: 24.6 uM
[13] = molecular target: T2, Histone deacetylase HD2 (Zea mays); assay: Ability to inhibit maize histone deacetylase enzyme in vitro using [3H]acetate-prelabeled chicken reticulocyte histones at 26 uM; procedure, shortened: as §2
[14] = molecular target: T2, Histone deacetylase HD2 (Zea mays); assay: Ability to inhibit maize histone deacetylase enzyme in vitro using [3H]acetate-prelabeled chicken reticulocyte histones at 20.8 uM; procedure, shortened: as §2
[15] = molecular target: T2, Histone deacetylase HD2 (Zea mays); assay: Ability to inhibit maize histone deacetylase enzyme in vitro using [3H]acetate-prelabeled chicken reticulocyte histones at 21.7 uM; procedure, shortened: as §2
[16] = molecular target: T2, Histone deacetylase HD2 (Zea mays); assay: Ability to inhibit maize histone deacetylase enzyme in vitro using [3H]acetate-prelabeled chicken reticulocyte histones at 29 uM
Procedure, shortened: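 Maize HD2 purified by anion exchange, heparin/histone affinity and size exclusion chromatography. Enzyme incubated 30 min at 30 °C with [3H]acetate-prelabeled chicken reticulocyte core histones (1 mg/mL). Stopped with HCl/acetate, then extracted into ethyl acetate; released [3H]acetic acid in the upper phase counted by liquid scintillation. Triple determinations; blank solvent as negative control.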

[17] = molecular target: T2, Histone deacetylase HD2 (Zea mays); assay: Ability to inhibit maize histone deacetylase enzyme in vitro using [3H]acetate-prelabeled chicken reticulocyte histones at 30 uM; NI = No inhibition; procedure, shortened: as §2
[18] = molecular target: T2, Histone deacetylase HD2 (Zea mays); assay: Ability to inhibit maize histone deacetylase enzyme in vitro using [3H]acetate-prelabeled chicken reticulocyte histones at 23.9 uM; procedure, shortened: as §2
[19] = molecular target: T2, Histone deacetylase HD2 (Zea mays); assay: Ability to inhibit maize histone deacetylase enzyme in vitro using [3H]acetate-prelabeled chicken reticulocyte histones at 24.8 uM; procedure, shortened: as §2
[20] = molecular target: T2, Histone deacetylase HD2 (Zea mays); assay: Ability to inhibit maize histone deacetylase enzyme in vitro using [3H]acetate-prelabeled chicken reticulocyte histones at 28.2 uM; procedure, shortened: as §2
[21] = molecular target: T2, Histone deacetylase HD2 (Zea mays); conditions: 22.4 uM
[22] = molecular target: T2, Histone deacetylase HD2 (Zea mays); assay: Ability to inhibit maize histone deacetylase enzyme in vitro using [3H]acetate-prelabeled chicken reticulocyte histones at 25.8 uM; procedure, shortened: as §2
[23] = molecular target: T2, Histone deacetylase HD2 (Zea mays); assay: Ability to inhibit maize histone deacetylase enzyme in vitro using [3H]acetate-prelabeled chicken reticulocyte histones at 22.6 uM; procedure, shortened: as §2
[24] = molecular target: T2, Histone deacetylase HD2 (Zea mays); conditions: 25 uM

| Compound | pIC50 (Histone deacetylase HD2 [1]) | pIC50 (Histone deacetylase HD2 [2]) | also measured |
| --- | --- | --- | --- |
| Cn1cc(C(=O)/C=C/c2ccccc2)cc1/C=C/C(=O)NO | 6.00 | 6.00 | inhibition [3]: 95% |
| Cn1cc(C(=O)c2ccccc2)cc1C=C(C(=O)NO)C(=O)NO | 4.18 | 4.18 | inhibition [4]: 22.7% |
| Cn1cc(C(=O)Cc2ccccc2)cc1CCC(=O)NO | 5.92 | 5.92 | inhibition [5]: 96% |
| Cn1cc(C(=O)c2ccc3ccccc3c2)cc1/C=C/C(=O)NO | 6.94 | 6.94 | inhibition [6]: 93.8% |
| Cn1cc(C(=O)CCc2ccccc2)cc1/C=C/C(=O)NO | 7.37 | 7.37 | inhibition [7]: 98% |
| CC/C(=C\c1cc(C(=O)Cc2ccccc2)cn1C)C(=O)NO | – | – | Log IC50 [8]: inactive; inhibition [9]: inactive |
| C/C(=C\c1cc(C(=O)c2ccccc2)cn1C)C(=O)NO | 5.57 | 5.57 | inhibition [5]: 83% |
| Cn1c(CC(=O)NO)ccc1C(=O)c1ccccc1 | 4.69 | 4.69 | inhibition [10]: 61.3% |
| Cn1cc(C(=O)c2ccccc2)cc1CC(=O)NO | 4.46 | 4.46 | – |
| Cn1cc(C(=O)C2(c3ccccc3)CC2)cc1/C=C/C(=O)NO | 7.00 | 7.00 | inhibition [11]: 94.2% |
| Cn1cc(C(=O)c2ccccc2)cc1/C=C/C=C/C(=O)NO | 6.11 | 6.11 | inhibition [3]: 94% |
| Cn1cc(C(=O)CCCc2ccccc2)cc1/C=C/C(=O)NO | 6.89 | 6.89 | inhibition [12]: 94% |
| C/C(=C\c1cc(C(=O)Cc2ccccc2)cn1C)C(=O)NO | 5.85 | 5.85 | inhibition [13]: 95% |
| Cn1cc(C(=O)CCCCCCCc2ccccc2)cc1/C=C/C(=O)NO | 6.68 | 6.68 | inhibition [14]: 96% |
| CCCC(CCC)C(=O)O [VALPROATE SODIUM] | – | 3.89 | – |
| O=C(CCCCC[C@@H]1NC(=O)[C@H]2CCCCN2C(=O)[C@H](Cc2ccccc2)NC(=O)[C@H](Cc2ccccc2)NC1=O)C1CO1 (stereo partly specified) [TRAPOXIN A] (cyclo(FF[dPip][Aoe(9ξ)])) | – | 8.00 | – |

| Compound | pIC50 (Histone deacetylase HD2 [1]) | pIC50 (Histone deacetylase HD2 [2]) | also measured |
| --- | --- | --- | --- |
| Cn1cc(C(=O)CCCCCCc2ccccc2)cc1/C=C/C(=O)NO | 6.58 | 6.58 | inhibition [15]: 95% |
| Cn1cc(C(=O)Cc2ccccc2)cc1/C=C/C(=O)NO | 7.00 | 7.00 | inhibition [16]: 96% |
| Cn1cc(C(=O)c2ccccc2)cc1C=C(C(=O)O)C(=O)O | – | – | Log IC50 [8]: inactive; inhibition [17]: inactive |
| Cn1cc(C(=O)Cc2ccccc2)cc1C=C(C(=O)O)C(=O)O | – | – | Log IC50 [8]: inactive; inhibition [9]: inactive |
| CC/C(=C\c1cc(C(=O)/C=C/c2ccccc2)cn1C)C(=O)NO | – | – | Log IC50 [8]: inactive; inhibition [9]: inactive |
| Cn1cc(C(=O)/C=C/c2ccccc2)cc1/C=C/C=C/C(=O)NO | 5.00 | 5.00 | inhibition [18]: 66% |
| Cn1cc(C(=O)c2cccc3ccccc23)cc1/C=C/C(=O)NO | 6.84 | 6.84 | inhibition [6]: 93.6% |
| Cn1cc(C(=O)Cc2ccccc2)cc1/C=C/C=C/C(=O)NO | 5.83 | 5.83 | inhibition [19]: 89.8% |
| Cn1cc(C(=O)Cc2ccccc2)cc1CC(=O)NO | 4.97 | 4.97 | inhibition [20]: 62.8% |
| Cn1cc(C(=O)CCCCc2ccccc2)cc1/C=C/C(=O)NO | 6.96 | 6.96 | inhibition [4]: 94% |
| Cn1cc(C(=O)Cc2ccccc2)cc1C=C(C(=O)NO)C(=O)NO | 6.70 | 6.70 | inhibition [21]: 91% |
| CC/C(=C\c1cc(C(=O)c2ccccc2)cn1C)C(=O)NO | – | – | Log IC50 [8]: inactive; inhibition [22]: 37% |
| Cn1cc(C(=O)CCCCCc2ccccc2)cc1/C=C/C(=O)NO | 7.15 | 7.15 | inhibition [23]: 97.2% |
| C/C(=C\c1cc(C(=O)/C=C/c2ccccc2)cn1C)C(=O)NO | 5.89 | 5.89 | inhibition [24]: 96% |
| Cn1c(CC(=O)NO)ccc1C(=O)Cc1ccccc1 | 4.77 | 4.77 | inhibition [20]: 64.2% |
| Cn1cc(C(=O)C2CC2c2ccccc2)cc1/C=C/C(=O)NO (stereo unspecified) | 6.51 | 6.51 | inhibition [19]: 97.6% |
